This note sets out measurements from paper PMC6548570 (Bioorganic & medicinal chemistry, 2019).

Molecules are shown by their SMILES.

One series addresses sigma-2 (Homo sapiens, UniProt Q5BJF2). Put plainly: Radioligand binding assay against sigma-2. To be noted: for pKi ± SEM Sigma-2: displacement of [3H]-DTG, <5 = not >50% inhibition at 10 μM single concentration. A general note: In a radioligand displacement assay an active substance lowers the binding of a labelled ligand.
A further series in a line: Mouse liver microsomal. To be noted: 37 °C. In kind it is in vitro ADME. In a few lines: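 Mouse liver microsomes (0.4 mg/mL) with NADPH in 0.5 M phosphate buffer, test compound at 10 μM. T0 samples quenched at once with 2 volumes ice-cold acetonitrile; others shaken 60 min at 37 °C, then quenched likewise. Verapamil-HCl as control. After centrifugation, parent quantified by UPLC/MS (SRM). % remaining = (60 min/0 min concentration)×100; duplicate runs, mean reported.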
Background: Liver microsomes are a subcellular fraction often used to study metabolism.

The target of the next series is sigma-1 (Homo sapiens, UniProt Q99720). Briefly: Radioligand binding assay against sigma-1.
Chain of sigma-1 (Q99720 whole entry): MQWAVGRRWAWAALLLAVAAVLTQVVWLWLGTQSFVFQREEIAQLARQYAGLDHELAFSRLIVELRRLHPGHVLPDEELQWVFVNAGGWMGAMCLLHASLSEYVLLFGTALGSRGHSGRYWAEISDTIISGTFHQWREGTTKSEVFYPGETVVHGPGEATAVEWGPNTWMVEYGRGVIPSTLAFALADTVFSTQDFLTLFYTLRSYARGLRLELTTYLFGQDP

Chain of sigma-2 (Q5BJF2 whole entry): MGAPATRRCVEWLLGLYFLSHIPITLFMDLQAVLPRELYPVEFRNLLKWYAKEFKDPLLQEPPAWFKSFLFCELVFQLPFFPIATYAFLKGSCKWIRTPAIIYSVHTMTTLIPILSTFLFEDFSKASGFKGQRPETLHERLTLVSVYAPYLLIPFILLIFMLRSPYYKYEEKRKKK

Regarding `O=C(c1nn(-c2ccccc2)c2c1CC(NCc1ccc(F)cc1)CC2)N1CCCCC1` (stereo not shown) [7aa, (5-((4-Fluorobenzyl)amino)-1-phenyl-4,5,6,7-tetrahydro-1H-indazol-3-yl)(piperidin-1-yl)methanone], on sigma-2, the “activity against sigma-2 (in words)” value is on record as “no activity” and the “pKi ± SEM Sigma-2” value is <5 M.
Turning to `O=C(c1nn(-c2ccccc2)c2c1CC(NCc1ccccc1)CC2)N1CCCCC1` (stereo not shown) [7ab, (5-(Benzylamino)-1-phenyl-4,5,6,7-tetrahydro-1H-indazol-3-yl)(piperidin-1-yl)methanone], the “consumption by liver microsomes after 60 minutes (in words)” value in “Mouse liver microsomal” is on record as “nearly-completely consumed”.
With `O=C(c1nn(-c2ccccc2)c2c1CC(NCCc1ccc(C(F)(F)F)cc1)CC2)N1CCCCC1` (stereo not shown) [7ac, (1-Phenyl-5-((4-(trifluoromethyl)phenethyl)amino)-4,5,6,7-tetrahydro-1H-indazol-3-yl)(piperidin-1-yl)methanone], the “pKi ± SEM Sigma-2” value at sigma-2 is given as <5 M.
Turning to `O=C(c1nn(-c2ccccc2)c2c1CC(NCCc1cccc(O)c1)CC2)N1CCCCC1` (stereo not shown) [7af, (5-((3-Hydroxyphenethyl)amino)-1-phenyl-4,5,6,7-tetrahydro-1H-indazol-3-yl)(piperidin-1-yl)methanone], on sigma-2, the “pKi ± SEM Sigma-2” value is <5 M.
On the same count and under the same terms, under `O=C(c1nn(Cc2ccccc2)c2c1CC(NCCc1ccncc1)CC2)N1CCCCC1` (stereo not shown) [7ag, (1-Benzyl-5-((2-(pyridin-4-yl)ethyl)amino)-4,5,6,7-tetrahydro-1H-indazol-3-yl)(piperidin-1-yl)methanone] stands <5 M; under `O=C(c1nn(Cc2ccccc2)c2c1CC(NCc1ccc(F)cc1)CC2)N1CCCCC1` (stereo not shown) [7ah, (1-Benzyl-5-((4-fluorobenzyl)amino)-4,5,6,7-tetrahydro-1H-indazol-3-yl)(piperidin-1-yl)methanone], <5 M.
As for `O=C(c1c2c(nn1-c1ccccc1)CCC(NCc1ccc(F)cc1)C2)N1CCCCC1` (stereo not shown) [7ba, (5-((4-Fluorobenzyl)amino)-2-phenyl-4,5,6,7-tetrahydro-2H-indazol-3-yl)(piperidin-1-yl)methanone], at sigma-1 (N-2 vs N-1 regioisomer), the “fold more potent against sigma-1 compared to N-1 regioisomer 7aa” value is recorded as “over 5 fold”. On sigma-2 (N-2 vs N-1 regioisomer), the “fold more potent against sigma-2 compared to N-1 regioisomer 7aa” value was > 60 fold. The “consumption by liver microsomes after 60 minutes (in words)” value in “Mouse liver microsomal” is given as “nearly-completely consumed”.
As for `O=C(c1c2c(nn1-c1ccccc1)CCC(NCCc1ccc(C(F)(F)F)cc1)C2)N1CCCCC1` (stereo not shown) [7bc, (2-Phenyl-5-((4-(trifluoromethyl)phenethyl)amino)-4,5,6,7-tetrahydro-2H-indazol-3-yl)(piperidin-1-yl)methanone], at sigma-2, the “pKi ± SEM Sigma-2” value was <5 M.
As for `O=C(c1c2c(nn1-c1ccc(F)cc1)CCC(NCc1ccc(F)cc1)C2)N1CCCCC1` (stereo not shown) [7bf, (5-((4-Fluorobenzyl)amino)-2-(4-fluorophenyl)-4,5,6,7-tetrahydro-2H-indazol-3-yl)(piperidin-1-yl)methanone], the “selectivity for sigma-1 against sigma-2” value on sigma-1 (sigma-1 over sigma-2) is “over 500 fold”.
As to `NC(=O)c1ccc(-n2nc3c(c2C(=O)N2CCCCC2)CC(NCCc2ccccc2)CC3)cc1` (stereo not shown) [7bg, 4-(5-(Phenethylamino)-3-(piperidine-1-carbonyl)-4,5,6,7-tetrahydro-2H-indazol-2-yl)benzamide], the “pKi ± SEM Sigma-2” value at sigma-2 is on record as <5 M.
In the case of `CCCn1nc(C(=O)N(C)C)c2c1CCC(OCc1ccc(F)cc1)C2` (stereo not shown) [compound 9, 5-((4-Fluorobenzyl)oxy)-N,N-dimethyl-1-propyl-4,5,6,7-tetrahydro-1H-indazole-3-carboxamide], the “activity against sigma-1 (in words)” value at sigma-1 was “completely lost”. On sigma-2, the “activity against sigma-2 (in words)” value was “completely lost” and the “pKi ± SEM Sigma-2” value is <5 M.
Take `CCCn1nc(C(=O)N(C)C)c2c1CCC(SCc1ccc(F)cc1)C2` (stereo not shown) [compound 11, 5-((4-Fluorobenzyl)thio)-N,N-dimethyl-1-propyl-4,5,6,7-tetrahydro-1H-indazole-3-carboxamide]: at sigma-1, the “activity against sigma-1 (in words)” value is “completely lost”. In addition, at sigma-2, the “activity against sigma-2 (in words)” value is listed as “completely lost” and the “pKi ± SEM Sigma-2” value is reported as <5 M.
In the case of `CCCn1nc(C(=O)N(C)C)c2c1CCC(NC(=O)c1ccc(F)cc1)C2` (stereo not shown) [compound 13, 5-(4-Fluorobenzamido)-N,N-dimethyl-1-propyl-4,5,6,7-tetrahydro-1H-indazole-3-carboxamide], the “activity against sigma-1 (in words)” value at sigma-1 was “complete loss of activity”. At sigma-2, the “activity against sigma-2 (in words)” value was “complete loss of activity” and the “pKi ± SEM Sigma-2” value is given as <5 M.
In the case of `CCCn1nc(C(=O)N(C)C)c2c1CCC(NS(=O)(=O)c1ccc(F)cc1)C2` (stereo not shown) [compound 14, 5-((4-Fluorophenyl)sulfonamido)-N,N-dimethyl-1-propyl-4,5,6,7-tetrahydro-1H-indazole-3-carboxamide], the “activity against sigma-1 (in words)” value at sigma-1 is reported as “complete loss of activity”. Moreover, at sigma-2, the “activity against sigma-2 (in words)” value was “complete loss of activity” and the “pKi ± SEM Sigma-2” value was <5 M.
